Test results reported in ChEMBL document CHEMBL3865847, “The synthesis and biological evaluation of alkyl and benzyl naphthyridinium analogs of eupolauridine as potential antimicrobial and cytotoxic agents” (Bioorg Med Chem, 2016).
Several values for one entry are separate records, joined by “and”; a condition that tells them apart may be missing. Equal entries are not always repeated.

Experiments:
[1] = Selectivity index, ratio of IC50 for human DNA topoisomerase 1 to IC50 for Candida albicans DNA topoisomerase 1
[2] = Inhibition of Candida albicans DNA topoisomerase 1 using pHOT1 as substrate after 30 mins by agarose gel electrophoresis
Procedure, shortened: (§1)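 Relaxation of supercoiled to relaxed DNA by TopoI measured with a commercial TopoI drug kit following kit protocol. IC50 calculated from dose-response curves of % inhibition versus concentration.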

[3] = Cytotoxicity against African green monkey Vero cells assessed as cell growth inhibition at 10 ug/ml after 48 hrs by neutral red dye based assay; format: toxicity; conditions: chlorocebus sabaeus
Procedure, shortened: (§2)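 Cells kept in RPMI-1640 with 10% bovine serum and 60 µg/mL amikacin, 37 °C, 5% CO2. Seeded at 25,000 cells/well, left 24 h to adhere. Samples diluted in RPMI added, highest final concentration 10 µg/mL. Growth measured by neutral red uptake after 48 h exposure.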

[4] = Cytotoxicity against human SK-MEL cells assessed as cell growth inhibition after 48 hrs by neutral red dye based assay; format: functional; procedure, shortened: as §2
DNA topoisomerase 1 = target: T1, DNA topoisomerase 1 (Homo sapiens, UniProt P11387); assay: Inhibition of human DNA topoisomerase 1 using pHOT1 as substrate after 30 mins by agarose gel electrophoresis; procedure, shortened: as §1
T1 sequence (P11387 whole entry): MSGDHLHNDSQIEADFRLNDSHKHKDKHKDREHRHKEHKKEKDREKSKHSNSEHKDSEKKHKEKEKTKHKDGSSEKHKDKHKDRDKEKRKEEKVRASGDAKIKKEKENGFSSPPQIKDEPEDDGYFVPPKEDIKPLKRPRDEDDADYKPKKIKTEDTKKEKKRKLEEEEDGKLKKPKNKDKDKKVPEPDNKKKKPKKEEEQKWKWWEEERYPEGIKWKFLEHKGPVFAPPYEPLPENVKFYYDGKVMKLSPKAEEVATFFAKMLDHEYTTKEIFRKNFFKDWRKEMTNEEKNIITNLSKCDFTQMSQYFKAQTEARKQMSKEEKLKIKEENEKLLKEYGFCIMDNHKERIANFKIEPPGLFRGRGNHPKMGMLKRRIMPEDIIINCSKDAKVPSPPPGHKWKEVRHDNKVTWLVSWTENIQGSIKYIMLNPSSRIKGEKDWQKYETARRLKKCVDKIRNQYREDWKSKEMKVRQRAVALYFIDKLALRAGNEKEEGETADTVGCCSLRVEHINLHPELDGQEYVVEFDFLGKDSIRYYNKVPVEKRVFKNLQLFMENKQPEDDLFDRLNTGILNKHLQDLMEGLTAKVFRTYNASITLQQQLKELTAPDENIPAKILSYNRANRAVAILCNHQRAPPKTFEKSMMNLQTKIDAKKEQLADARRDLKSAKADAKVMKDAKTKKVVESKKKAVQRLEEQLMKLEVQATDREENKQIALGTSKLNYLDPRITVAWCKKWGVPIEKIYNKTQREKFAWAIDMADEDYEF

[5] = Cytotoxicity against human SKOV3 cells assessed as cell growth inhibition after 48 hrs by neutral red dye based assay; format: functional; conditions: SK-OV-3, 48 h; procedure, shortened: as §2
Plasmodium falciparum = assay: Antimalarial activity against Plasmodium falciparum D6 infected in RBC after 48 hrs by lactate dehydrogenase assay; format: functional; conditions: D6, 48 h
Procedure, shortened: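 Parasites grown in A+ human erythrocytes in RPMI 1640 with 10% A+ human serum, 25 mM HEPES, 27 mM bicarbonate, 60 µg/mL amikacin, 37 °C under 90% N2/5% O2/5% CO2. Infected cells exposed 48 h in microtiter wells, highest concentration 4.8 µg/mL. Growth read by Malstat reagent (parasite LDH) with nitro blue tetrazolium reduction, absorbance 630 nm.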

[6] = Cytotoxicity against human KB cells assessed as cell growth inhibition after 48 hrs by neutral red dye based assay; format: functional; procedure, shortened: as §2
Cryptococcus neoformans = assay: Antimicrobial activity against Cryptococcus neoformans ATCC 52657; format: functional
Procedure, shortened: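 Grown in mycophil broth 72 h, hemocytometer-counted, diluted to 200,000 CFU/mL. Exposed to diluted samples in 96-well plates, maximum final 50 µg/mL (DMSO up to 2.5%), incubated 30 °C. A630 readout. MIC is the lowest concentration inhibiting 80% of growth versus controls; IC50 read from concentration versus % growth graphs.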

[7] = Cytotoxicity against human BT549 cells assessed as cell growth inhibition after 48 hrs by neutral red dye based assay; format: functional; conditions: BT-549, 48 h; procedure, shortened: as §2
Candida albicans = assay: Antimicrobial activity against Candida albicans B311; format: functional
Procedure, shortened: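 Cultured in Sabouraud dextrose broth 24 h, counted by hemocytometer, diluted to 10,000 CFU/mL. Added to serially diluted samples in 96-well plates, top final concentration 50 µg/mL (≤2.5% DMSO), incubated 37 °C. Growth by A630. MIC is the lowest concentration giving 80% inhibition against controls; IC50 from concentration versus % growth plots.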

[8] = test system: Mycobacterium intracellulare; assay: Antimicrobial activity against Mycobacterium intracellulare ATCC 23068; format: functional
Procedure, shortened: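 Mycobacterium grown 72 h in Middlebrook medium with OADC supplement, diluted 1:30 in broth. Incubated at 37 °C with diluted samples in 96-well plates, highest final 50 µg/mL, DMSO at most 2.5%. Absorbance at 630 nm. MIC = lowest concentration with 80% growth inhibition relative to controls; IC50 from concentration versus % growth plots.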

| SMILES | Ratio IC50 [1] | IC50 [2] [µg/mL] | Activity [3] | IC50 [4] [µg/mL] | IC50 (DNA topoisomerase 1) [µM] | IC50 [5] [µg/mL] | IC50 (Plasmodium falciparum) [µg/mL] | IC50 [6] [µg/mL] | IC50 (Cryptococcus neoformans) [µg/mL] | MIC80 (Cryptococcus neoformans) [µg/mL] | IC50 [7] [µg/mL] | IC50 (Candida albicans) [µg/mL] | MIC80 (Candida albicans) [µg/mL] | MIC80 [8] [µg/mL] |
| --- | --- | --- | --- | --- | --- | --- | --- | --- | --- | --- | --- | --- | --- | --- |
| CCOC(=O)C[n+]1ccc2c3c(nc4ccccc42)-c2ccccc2-c31.[Br-] | 0.96 | 2.3 | Non-Toxic | > 10 | 5.7 | 5.9 | 0.56 | – | – | – | – | – | – | – |
| COc1ccc2c(c1)-c1c3c-2nccc3cc[n+]1Cc1ccccc1.[Br-] | 1.15 | 5.75 | Non-Toxic | 1.5 | 12.3 | 0.15 | 0.032 | 0.2 | 0.7 | 1.56 | 1.1 | 16.7 | 25 | 50 |
| C[n+]1ccc2ccnc3c2c1-c1ccccc1-3.[I-] | 1 | 10 | Non-Toxic | – | 28.9 | > 10 | 0.06 | – | 10 | 50 | – | – | – | – |
| C[n+]1ccc2c3c(nc4cc5c(cc42)OCO5)-c2ccccc2-c31.[I-] | 0.94 | 0.425 | Non-Toxic | 5 | 1.02 | 1.2 | 0.028 | 4.2 | 0.37 | 1.56 | 1.2 | 16.1 | 25 | 50 |
| Cc1ccc2c(c1)-c1c3c-2nccc3cc[n+]1Cc1ccccc1.[Br-] | 0.86 | 15 | Non-Toxic | 1.4 | 45 | 0.58 | 0.062 | 0.52 | 0.48 | 1.56 | 1.8 | 6.17 | 12.5 | 50 |
| Fc1ccc(C[n+]2ccc3ccnc4c3c2-c2ccccc2-4)c(F)c1.[Br-] | 0.71 | 32 | Non-Toxic | 6.2 | 109 | 2.8 | 0.015 | – | 0.58 | 1.56 | – | 5.33 | 6.25 | – |
| Clc1cccc(C[n+]2ccc3ccnc4c3c2-c2ccccc2-4)c1.[Br-] | 0.95 | 21 | Non-Toxic | 1.15 | 53.7 | 0.055 | 0.0042 | 0.68 | 0.18 | 0.78 | 1.6 | 3 | 6.25 | 50 |
| Cc1cc2cc[n+](Cc3ccccc3)c3c2c(n1)-c1ccccc1-3.[Br-] | 0.92 | 11 | Non-Toxic | 4.2 | 30.8 | 1.7 | 0.095 | > 10 | 0.82 | 1.56 | 3.5 | 13.3 | 25 | – |
| [Br-].c1ccc(C[n+]2ccc3c4c(nc5cc6c(cc53)OCO6)-c3ccccc3-c42)cc1 | 1 | 0.52 | Non-Toxic | 0.55 | 1.11 | 0.6 | 0.0094 | 1 | 0.57 | 3.12 | 1.3 | 5.17 | 12.5 | – |
| O=C(C[n+]1ccc2ccnc3c2c1-c1ccccc1-3)c1ccccc1.[Br-] | 0.91 | 50 | Non-Toxic | – | 136 | 6 | 0.17 | > 10 | 6.18 | 25 | > 10 | – | – | – |
| CCN(CC)CCCC(C)Nc1ccnc2cc(Cl)ccc12 (stereo unspecified) [CHLOROQUINE] | – | – | – | – | – | – | < 0.02 | – | – | – | – | – | – | – |
| O=[N+]([O-])c1ccc(C[n+]2ccc3ccnc4c3c2-c2ccccc2-4)cc1.[Br-] | 0.86 | 18 | Non-Toxic | 4.9 | 50 | 0.62 | 0.035 | 1.8 | 1.19 | 6.25 | 4 | – | – | 50 |
| CCOC(=O)C[n+]1ccc2ccnc3c2c1-c1ccccc1-3.[Br-] | 0.83 | 75 | Non-Toxic | – | 242 | 7.6 | 0.5 | – | – | – | – | – | – | – |
| C[n+]1ccc2c3c(nc4ccccc42)-c2ccccc2-c31 | 0.83 and 1 | – | – | – | – | – | – | – | – | – | – | – | – | – |
| [Br-].c1ccc(C[n+]2ccc3cc(-c4ccccc4)nc4c3c2-c2ccccc2-4)cc1 | 0.98 | 4.3 | Non-Toxic | 0.7 | 9.75 | 0.25 | 0.04 | 1 | 0.95 | 3.12 | 1.2 | 1.5 | 3.12 | – |
| Cc1cc2cc[n+](C)c3c2c(n1)-c1ccccc1-3.[I-] | 1.11 | 5 | Non-Toxic | – | 12.5 | – | 0.11 | – | 8 | 50 | – | – | – | – |
| [Br-].c1ccc(C[n+]2ccc3ccnc4c3c2-c2ccccc2-4)cc1 | 0.5 | 19 | Non-Toxic | 5.4 | 101 | 1.5 | 0.0225 | – | 0.43 | 1.56 | – | 4.17 | 6.25 | – |
| Cc1cc(C)cc(CS(=O)(=O)[O-])c1.N[n+]1ccc2ccnc3c2c1-c1ccccc1-3 | 0.5 | 7.5 | Non-Toxic | > 10 | 35.8 | – | 3.2 | – | 19.7 | 50 | – | – | – | – |
| Fc1ccc2c(c1)-c1c3c-2nccc3cc[n+]1Cc1ccccc1.[Br-] | – | – | Non-Toxic | 5.6 | – | 0.53 | 0.033 | 1.3 | 0.52 | 0.78 | 2.5 | 1.5 | 3.12 | 50 |
| Fc1ccc(C[n+]2ccc3ccnc4c3c2-c2ccccc2-4)cc1.[Br-] | 0.8 | 40 | Non-Toxic | 6 | 127 | 1.5 | 0.017 | > 10 | 0.87 | 3.12 | 7.5 | 9.33 | 12.5 | – |
